Source: ChEMBL document CHEMBL5357066, “Development of Novel Membrane Disrupting Lipoguanidine Compounds Sensitizing Gram-Negative Bacteria to Antibiotics” (ACS Med Chem Lett, 2024)

Legend:
Acinetobacter baumannii [1] = assay: Synergistic antibacterial activity against Acinetobacter baumannii ATCC 17978 assessed as rifampicin MIC at <=0.25 times MIC incubated for overnight by microbroth dilution checkerboard assay; type: functional
Outline: (§1)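 Checkerboard microdilution under MIC conditions (TSB, overnight, 37 °C). Two-fold series of each agent were combined on one plate before bacteria were added, and single-agent MICs were measured on the same plate. FIC = sum of combination MIC/alone MIC for each agent, taken from the most synergistic well. Three independent repeats, mean ± SD. ≤0.5 was taken as strong synergy and 0.5–<1 as weak.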

Escherichia coli [2] = assay: Synergistic antibacterial activity against Escherichia coli NCTC 12923 assessed as fold change in rifampicin MIC at <=0.25 times MIC incubated for overnight by microbroth dilution checkerboard assay relative to rifampicin alone; type: functional; outline: as §1
Klebsiella pneumoniae [3] = assay: Synergistic antibacterial activity against […] Klebsiella pneumoniae M6 assessed as fold change in rifampicin MIC at <=0.25 times MIC incubated for overnight by microbroth dilution checkerboard assay relative to rifampicin alone; type: functional
Outline: (§2)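 Checkerboard run under the MIC conditions (TSB, overnight, 37 °C). Antibiotic and lipoguanidine 2-fold series were combined on one plate before bacteria were added. Growth/no-growth was scored as for the MIC (<0.1 OD600). Single-agent MICs were measured on the same plates. Three independent repeats were done.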

Pseudomonas aeruginosa [4] = assay: Synergistic antibacterial activity against Pseudomonas aeruginosa PAO1 assessed as rifampicin MIC at <=0.25 times MIC incubated for overnight by microbroth dilution checkerboard assay; type: functional
Outline: (§3)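 Checkerboard microdilution in Tryptic Soy Broth, run like the MIC assay. Overnight TSB cultures were back-diluted to OD 0.01 and added 1:1 to the combined two-fold series of both agents, then incubated overnight at 37 °C. Growth/no-growth was called at <0.1 OD600. MICs alone were read on the same plates. FIC index came from the most synergistic well; three independent repeats, mean ± SD.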

Klebsiella pneumoniae [5] = assay: Synergistic antibacterial activity against […] Klebsiella pneumoniae M6 assessed as rifampicin MIC at <=0.25 times MIC incubated for overnight by microbroth dilution checkerboard assay; type: functional; outline: as §2
Acinetobacter baumannii [6] = assay: Antibacterial activity against Acinetobacter baumannii AYE assessed as bacterial growth inhibition incubated for overnight by microbroth dilution method; type: functional
Outline: (§4)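 Broth microdilution in Tryptic Soy Broth. DMSO stocks were diluted in TSB as 2-fold series. Overnight TSB cultures were back-diluted to OD 0.01 and mixed 1:1 with compound. Incubation was overnight at 37 °C. MIC was the lowest concentration without visible growth (<0.1 OD600). DMSO vehicle was checked at equivalent concentrations.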

Klebsiella pneumoniae [7] = assay: Antibacterial activity against ESBL Klebsiella pneumoniae NCTC 13368 assessed as bacterial growth inhibition incubated for overnight by microbroth dilution method
Pseudomonas aeruginosa [8] = assay: Antibacterial activity against Pseudomonas aeruginosa NCTC 13437 assessed as bacterial growth inhibition incubated for overnight by microbroth dilution method; type: functional; outline: as §4
Acinetobacter baumannii [9] = assay: Synergistic antibacterial activity against Acinetobacter baumannii ATCC 17978 assessed as fold change in rifampicin MIC at <=0.25 times MIC incubated for overnight by microbroth dilution checkerboard assay relative to rifampicin alone; type: functional; outline: as §1
Acinetobacter baumannii [10] = assay: Synergistic antibacterial activity against Acinetobacter baumannii AYE assessed as fold change in rifampicin MIC at <=0.25 times MIC incubated for overnight by microbroth dilution checkerboard assay relative to rifampicin alone; type: functional; outline: as §1
Klebsiella pneumoniae [11] = assay: Synergistic antibacterial activity against Klebsiella pneumoniae NCTC 13368 assessed as rifampicin MIC at <=0.25 times MIC incubated for overnight by microbroth dilution checkerboard assay; type: functional; outline: as §1
Pseudomonas aeruginosa [12] = assay: Synergistic antibacterial activity against Pseudomonas aeruginosa NCTC 13437 assessed as fold change in rifampicin MIC at <=0.25 times MIC incubated for overnight by microbroth dilution checkerboard assay relative to rifampicin alone; type: functional; outline: as §3
Pseudomonas aeruginosa [13] = assay: Synergistic antibacterial activity against Pseudomonas aeruginosa PAO1 assessed as fold change in rifampicin MIC at <=0.25 times MIC incubated for overnight by microbroth dilution checkerboard assay relative to rifampicin alone; type: functional; outline: as §3
Acinetobacter baumannii [14] = assay: Synergistic antibacterial activity against Acinetobacter baumannii AYE assessed as rifampicin MIC at <=0.25 times MIC incubated for overnight by microbroth dilution checkerboard assay; type: functional; outline: as §1
Klebsiella pneumoniae [15] = assay: Synergistic antibacterial activity against Klebsiella pneumoniae NCTC 13368 assessed as fold change in rifampicin MIC at <=0.25 times MIC incubated for overnight by microbroth dilution checkerboard assay relative to rifampicin alone; type: functional; outline: as §2
Escherichia coli [16] = assay: Synergistic antibacterial activity against Escherichia coli NCTC 12923 assessed as rifampicin MIC at <=0.25 times MIC incubated for overnight by microbroth dilution checkerboard assay; type: functional; outline: as §1
Klebsiella pneumoniae [17] = assay: Antibacterial activity against Klebsiella pneumoniae M6 assessed as bacterial growth inhibition incubated for overnight by microbroth dilution method
Escherichia coli [18] = assay: Antibacterial activity against Escherichia coli NCTC 12923 assessed as bacterial growth inhibition incubated for overnight by microbroth dilution method; type: functional; outline: as §4
Pseudomonas aeruginosa [19] = assay: Synergistic antibacterial activity against Pseudomonas aeruginosa NCTC 13437 assessed as rifampicin MIC at <=0.25 times MIC incubated for overnight by microbroth dilution checkerboard assay; type: functional; outline: as §3
Pseudomonas aeruginosa [20] = assay: Antibacterial activity against Pseudomonas aeruginosa PAO1 assessed as bacterial growth inhibition incubated for overnight by microbroth dilution method; type: functional; outline: as §4
Acinetobacter baumannii [21] = assay: Antibacterial activity against Acinetobacter baumannii ATCC 17978 assessed as bacterial growth inhibition incubated for overnight by microbroth dilution method; type: functional; outline: as §4

With NCCCCN=C(N)N [AGMATINE] the MIC (Acinetobacter baumannii [1]) was 4 µg/mL, the “fold change (FC)” value (Escherichia coli [2]) was 0 and the “fold change (FC)” value (Klebsiella pneumoniae [3]) was 0. The MIC (Pseudomonas aeruginosa [4]) was 32 µg/mL, the MIC (Klebsiella pneumoniae [5]) was 32 µg/mL and the MIC (Acinetobacter baumannii [6]) was greater than 128 µg/mL. For the same compound, the MIC (Klebsiella pneumoniae [7]) was greater than 128 µg/mL, the MIC (Pseudomonas aeruginosa [8]) was greater than 128 µg/mL and the “fold change (FC)” value (Acinetobacter baumannii [9]) was 0. The “fold change (FC)” value (Acinetobacter baumannii [10]) was 0, the MIC (Klebsiella pneumoniae [11]) was 32 µg/mL and the “fold change (FC)” value (Pseudomonas aeruginosa [12]) was 0. For the same compound, the “fold change (FC)” value (Pseudomonas aeruginosa [13]) was 0, the MIC (Acinetobacter baumannii [14]) was 16 µg/mL and the “fold change (FC)” value (Klebsiella pneumoniae [15]) was 0. It also gave an MIC (Escherichia coli [16]) of 32 µg/mL, an MIC (Klebsiella pneumoniae [17]) greater than 128 µg/mL and an MIC (Escherichia coli [18]) greater than 128 µg/mL. For the same compound, the MIC (Pseudomonas aeruginosa [19]) was 32 µg/mL, the MIC (Pseudomonas aeruginosa [20]) was greater than 128 µg/mL and the MIC (Acinetobacter baumannii [21]) was greater than 128 µg/mL.
